From article PMC7108400 (Leukemia research, 2019)
“Also recorded” adds a separate entry of the source. Where two headings read alike, the source gives them in different places.

How the values were obtained:
AML = conditions: cited from earlier work
[1] = Dose-limiting toxicities and MTD/RP2D determination; assay type: in vivo
[2] = system: AML progressed on standard therapy / advanced hematologic malignancies; conditions: single agent, cited from earlier work
[3] = Panobinostat plasma pharmacokinetics, cycle 1 day 8, non-compartmental; assay type: in vivo, human; conditions: for CL/F / AUC / AUC(0-t) / Vd/F: geometric mean (%CV); for Cmax / AUC / AUC(0-t) / half-life / Tmax / Vd/F: human, plasma, oral; for AUC: AUC0inf; for half-life: T1/2, Median (range); for Tmax: Median (range); for Vd/F: Vz/F
How it was run: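 Adults <65 y with newly diagnosed high-risk AML received oral HDAC-inhibitor test compound thrice weekly from day 8, after idarubicin 12 mg/m²/d IV (days 1–3) and ara-C 100 mg/m²/d continuous IV (days 1–7). On cycle 1 day 8, 3 mL blood was drawn pre-dose and at 0.5–28 h. Plasma parameters were derived non-compartmentally; geometric mean (%CV) excluded zero concentrations, and Tmax is median (range).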

[4] = system: first relapse or primary refractory AML; conditions: cited from earlier work
[5] = system: AML cell lines and primary AML cells from patients; conditions: combination with doxorubicin; cited from earlier work
newly diagnosed AML = conditions: cited from earlier work
[6] = system: newly diagnosed primary or secondary high-risk AML; experiment: Anti-leukemic efficacy; assay type: in vivo, human; conditions: for ORR: 20-mg dose level
BRCA1, CHK1, and RAD51 = conditions: AML cell lines; cited from earlier work
de novo AML = conditions: cited from earlier work
[7] = 20 mg, PAN 20 mg (expansion phase), N=10
[8] = elderly patients (> 65 years), with idarubicin and ara-C
[9] = PAN 20 mg (expansion phase), N=12

## Nc1ncn([C@@H]2O[C@H](CO)[C@@H](O)[C@H]2O)c(=O)n1 [azacitidine]
AML; azacitidine alone
  Grade ≥ 3 AEs: 81%

## Cc1[nH]c2ccccc2c1CCNCc1ccc(/C=C/C(=O)NO)cc1 [panobinostat]
[1]; human, in vivo
  Patients who experienced DLTs during induction: 7 patients
  Recommended phase 2 dose (RP2D) of panobinostat: 20 mg
[1]; patients 18–65 years, staggered schedule with idarubicin and ara-C
  MTD: not reached
[2]; of 86 patients, 60-mg dose
  Complete remission (CR): 2 patients
[2]
  MTD of panobinostat alone: 60 mg
[3]; PAN 15 mg, N=10
  CL/F: 295 (54.7) L/h
[3]; PAN 20 mg (expansion phase), N=10
  CL/F: 193 (32.3) L/h
[3]; PAN 20 mg, N=11
  CL/F: 269 (68.2) L/h
[3]; PAN 25 mg, N=8
  Tmax, Median (range): 2.02 [1.25–4.90] h
  CL/F: 294 (44.3) L/h
[3]; 15 mg
  Cmax: 6.03 ng/mL
[3]; 15 mg, PAN 15 mg, N=10
  AUC: 50.8 ng·h/mL
  half-life: 8.74 h
  Tmax: 3 h
  Vd/F: 3920 L
[3]; 15 mg, AUC0–24, PAN 15 mg, N=10
  AUC(0-t): 42.5 ng·h/mL
[3]; 20 mg
  Cmax: 15 ng/mL
[3]; [7]
  AUC: 103 ng·h/mL
  half-life: 7.94 h
  Tmax: 1.98 h
  Vd/F: 1810 L
[3]; 20 mg, PAN 20 mg, N=11
  AUC: 74.3 ng·h/mL
  half-life: 9.7 h
  Tmax: 1.05 h
  Vd/F: 3790 L
[3]; 20 mg, AUC0–24, PAN 20 mg (expansion phase), N=10
  AUC(0-t): 92.7 ng·h/mL
[3]; 20 mg, AUC0–24, PAN 20 mg, N=11
  AUC(0-t): 62.6 ng·h/mL
[3]; 25 mg
  Cmax: 11.2 ng/mL
[3]; 25 mg, PAN 25 mg, N=8
  AUC: 85 ng·h/mL
  half-life: 7.81 h
  Vd/F: 3360 L
[3]; 25 mg, AUC0–24, PAN 25 mg, N=8
  AUC(0-t): 74.6 ng·h/mL
1 in 25 mg and 1 in 20 mg expansion groups
  SAE: sepsis: 2 patients
All patients, n=46
  Discontinuation, primary reason death: 5 (10.9) n (%)
PAN 15 mg, n=11
  Discontinuation, primary reason death: 1 (9.1) n (%)
PAN 20 mg (dose expansion), n=12
  Discontinuation, primary reason death: 3 (25) n (%)
All dose groups
  SAE: infections: 5 patients
All in the 20 mg expansion dose group
  On-treatment deaths during the induction phase: 6.5%
All patients
  Deaths during the study period or within 28 days after the end of treatment: 6 deaths
  Deaths in the induction phase: 3 deaths
  Deaths overall (induction and consolidation): 5 deaths
human, in vivo
  Abdominal pain, Any grade: 3 (6.5) n (%)
  Abdominal pain, Grade 3 or 4: 0 (0.0) n (%)
  All-grade cardiac events: 6.5%
  Alopecia, Any grade: 3 (6.5) n (%)
  Alopecia, Grade 3 or 4: 0 (0.0) n (%)
  Anemia, Any grade: 17 (37.0) n (%)
  Anemia, Grade 3 or 4: 15 (32.6) n (%)
  Anemia, all-grade: 37%
  Decreased appetite, Any grade: 10 (21.7) n (%)
  Decreased appetite, Grade 3 or 4: 1 (2.2) n (%)
  Decreased appetite, all-grade: 21.7%
  Diarrhea, Any grade: 25 (54.3) n (%)
  Diarrhea, Grade 3 or 4: 3 (6.5) n (%)
  Discontinuation, primary reason adverse events: 8 (17.4) n (%)
  Discontinued due to AEs: 15.8%
  Dyspepsia, Any grade: 2 (4.3) n (%)
  Dyspepsia, Grade 3 or 4: 0 (0.0) n (%)
  Fatigue, Any grade: 8 (17.4) n (%)
  Fatigue, Grade 3 or 4: 1 (2.2) n (%)
  Fatigue, all-grade: 17.4%
  Febrile neutropenia, Any grade: 17 (37.0) n (%)
  Febrile neutropenia, Grade 3 or 4: 16 (34.8) n (%)
  Febrile neutropenia, all-grade: 37%
  Grade 3 or 4 AEs suspected to be treatment-related: 73.9%
  Hypokalemia, Any grade: 7 (15.2) n (%)
  Hypokalemia, Grade 3 or 4: 3 (6.5) n (%)
  Left ventricular dysfunction, Any grade: 3 (6.5) n (%)
  Left ventricular dysfunction, Grade 3 or 4: 2 (4.3) n (%)
  Leukopenia, Any grade: 2 (4.3) n (%)
  Leukopenia, Grade 3 or 4: 2 (4.3) n (%)
  Leukopenia, all-grade: 4.3%
  Nausea, Any grade: 18 (39.1) n (%)
  Nausea, Grade 3 or 4: 0 (0.0) n (%)
  Neutropenia, Any grade: 9 (19.6) n (%)
  Neutropenia, Grade 3 or 4: 9 (19.6) n (%)
  Neutropenia, all-grade: 19.6%
  Patients with AEs: 84.8%
  Pyrexia, Any grade: 6 (13.0) n (%)
  Pyrexia, Grade 3 or 4: 0 (0.0) n (%)
  SAE: cardiac disorders: 5 patients
  SAE: grade ≥ 3 febrile neutropenia: 10 patients
  Stomatitis, Any grade: 9 (19.6) n (%)
  Stomatitis, Grade 3 or 4: 0 (0.0) n (%)
  Stomatitis, all-grade: 19.6%
  Thrombocytopenia, Any grade: 21 (45.7) n (%)
  Thrombocytopenia, Grade 3 or 4: 21 (45.7) n (%)
  Thrombocytopenia, all-grade: 45.7%
  Treatment discontinuation due to AEs: 17.4%
  Vomiting, Any grade: 10 (21.7) n (%)
  Vomiting, Grade 3 or 4: 0 (0.0) n (%)
  Vomiting, all-grade: 21.7%
AML; panobinostat 30 mg combined with azacitidine
  Grade ≥ 3 AEs: 97%
[4]; first 2 cohorts, 20 mg and 30 mg thrice weekly
  DLTs: no DLTs occurred
[4]; plus ara-C and mitoxantrone
  CR/CRi rate: 46%
[4]; with mitoxantrone and ara-C as salvage therapy
  RP2D of panobinostat: 50 mg
[5]
  Cell death (caspase-dependent apoptosis): induces cell death
Newly diagnosed AML; [8]
  CR rate: 64%
  Median time to relapse: 17.0 months
Newly diagnosed AML; with 8 mg/m^2 idarubicin (day 1–3) and 100 mg/m^2 ara-C (day 1–7), elderly
  MTD of panobinostat: 10 mg
[6]; 15-mg dose group
  Response rate: 81.8%
[6]; 15-mg dose group (3 patients)
  CRi: 27.3%
[6]; 15-mg dose group (6 patients)
  CR: 54.5%
[6]; escalation phase (9 patients)
  ORR: 60%
[6]; expansion phase (6 patients)
  ORR: 50%
[6]; All patients, N=46
  Complete remission (CR): 20 (43.5) n (%)
  Complete remission with incomplete blood count recovery (CRi): 8 (17.4) n (%)
  Partial remission (PR): 2 (4.3) n (%)
  Response rate (CR or CRi): 28 (60.9) n (%)
  Treatment failure: 13 (28.3) n (%)
[6]; PAN 15 mg, N=11
  Complete remission (CR): 6 (54.5) n (%)
  Complete remission with incomplete blood count recovery (CRi): 3 (27.3) n (%)
  Partial remission (PR): 0 (0.0) n (%)
  Response rate (CR or CRi): 9 (81.8) n (%)
  Treatment failure: 1 (9.1) n (%)
[6]; [9]
  Complete remission (CR): 5 (41.7) n (%)
  Complete remission with incomplete blood count recovery (CRi): 1 (8.3) n (%)
  Partial remission (PR): 1 (8.3) n (%)
  Response rate (CR or CRi): 6 (50.0) n (%)
  Treatment failure: 3 (25.0) n (%)
[6]; PAN 20 mg, N=15
  Complete remission (CR): 7 (46.7) n (%)
  Complete remission with incomplete blood count recovery (CRi): 2 (13.3) n (%)
  Partial remission (PR): 0 (0.0) n (%)
  Response rate (CR or CRi): 9 (60.0) n (%)
  Treatment failure: 6 (40.0) n (%)
[6]; PAN 25 mg, N=8
  Complete remission (CR): 2 (25.0) n (%)
  Complete remission with incomplete blood count recovery (CRi): 2 (25.0) n (%)
  Partial remission (PR): 1 (12.5) n (%)
  Response rate (CR or CRi): 4 (50.0) n (%)
  Treatment failure: 3 (37.5) n (%)
[6]; Ten of 46 patients
  Re-induction rate (second induction cycle): 22%
[6]; all 46 patients
  Overall response rate (ORR) (CR or CRi): 60.9%
[6]; all 46 patients (8 patients)
  CR with incomplete count recovery (CRi): 17.4%
[6]; all 46 patients (20 patients)
  Complete remission (CR): 43.5%
[6]; all patients
  Event-free survival at 1-year: 78.3%
[6]; all patients (11 patients)
  Treatment discontinuation due to disease progression: 23.9%
[6]; current study
  Median overall survival: not reached
[6]; inadequate number of events at last censoring
  Median duration of response: not estimable
BRCA1, CHK1, and RAD51
  Expression of BRCA1, CHK1, and RAD51: decreases the levels of key proteins BRCA1, CHK1, and RAD51; also recorded: reduce the expression of BRCA1, CHK1, and RAD51

## O=C(CCCCCCC(=O)Nc1ccccc1)NO [vorinostat]
De novo AML; median follow-up of 82 weeks
  Median overall survival: 82 weeks
De novo AML; with idarubicin and ara-C
  All-grade cardiac events: 15%
  Diarrhea: 72%
  Nausea: 65%
